Assay results from ChEMBL document CHEMBL4196009, “Novel vitexin-inspired scaffold against leukemia” (Eur J Med Chem, 2018).

Key:
KOPN-8 [1] = assay: Induction of apoptosis in human KOPN8 cells assessed as necrotic cells at 10 uM after 24 hrs by Annexin V-FITC/propidium iodide staining-based flow cytometry (reference value: 0.2%); type: functional
In short: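 KOPN-8 cells were treated for 24 h, with a DMSO vehicle control and a staurosporine positive control. Cells were stained with FITC-Annexin V and propidium iodide and analysed by flow cytometry. Quadrant gating separated viable, early apoptotic, late apoptotic (Q2) and necrotic populations.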

MDA-MB-231 [2] = assay: Cell cycle arrest in human MDA-MB-231 cells assessed as accumulation at G2/M phase at 20 uM after 24 hrs by propidium iodide staining-based flow cytometry (reference value: 9.38%); type: functional
MDA-MB-231 [3] = assay: Cell cycle arrest in human MDA-MB-231 cells assessed as accumulation at S phase at 20 uM after 24 hrs by propidium iodide staining-based flow cytometry (reference value: 20.15%); type: functional
KOPN-8 [4] = assay: Induction of apoptosis in human KOPN8 cells assessed as effect on Mcl-1 level at 30 uM after 3 hrs by Western blot analysis relative to control; type: functional
In short: (§1)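 KOPN-8 cells were exposed to compound for 3 h and 24 h, with or without N-acetylcysteine added to a parallel set as antioxidant. Lysates were analysed by Western blot for cleaved PARP, Mcl-1, Ser-2-phosphorylated RNAPII CTD, cMyc, total Rb and pRb. Signals were compared against controls for dose-dependent change.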

KOPN-8 [5] = assay: Induction of apoptosis in human KOPN8 cells assessed as effect on Mcl-1 level at 30 uM after 24 hrs by Western blot analysis relative to control; type: functional; in short: as §1
KOPN-8 [6] = assay: Induction of apoptosis in human KOPN8 cells assessed as effect on Mcl-1 level at 100 uM after 24 hrs by Western blot analysis relative to control; type: functional
In short: (§2)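 KOPN-8 cells were treated at 10–100 µM final, with or without N-acetylcysteine co-addition, for 3 h and 24 h. Lysates were analysed by Western blot for PARP cleavage, Mcl-1, phospho-Ser2 RNAPII CTD, c-Myc, total Rb and pRb. Levels are relative to the vehicle control.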

Homo sapiens [7] = organism: Homo sapiens; assay: Inhibition of RNA polymerase 2 C-terminal domain phosphorylation at Ser2 residue in human KOPN8 cells at 30 uM pre-treated with NAC for 1 hr and measured after 24 hrs by Western blot analysis relative to control; type: cell-based; in short: as §1
Homo sapiens [8] = organism: Homo sapiens; assay: Inhibition of RNA polymerase 2 C-terminal domain phosphorylation at Ser2 residue in human KOPN8 cells at 100 uM pre-treated with NAC for 1 hr and measured after 24 hrs by Western blot analysis relative to control; type: cell-based; in short: as §1
KOPN-8 [9] = assay: Effect on c-Myc expression in human KOPN8 cells at 30 uM pre-treated with NAC for 1 hr and measured after 3 hrs by Western blot analysis relative to control; type: functional
KOPN-8 [10] = assay: Effect on c-Myc expression in human KOPN8 cells at 10 uM after 24 hrs by Western blot analysis relative to control; type: functional; in short: as §2
KOPN-8 [11] = assay: Effect on c-Myc expression in human KOPN8 cells at 100 uM after 24 hrs by Western blot analysis relative to control; type: functional; in short: as §2
[12] = target: T1, Retinoblastoma-associated protein (Homo sapiens) (UniProt P06400); assay: Inhibition of Rb phosphorylation in human KOPN8 cells assessed as ratio of phosphorylated Rb to total Rb levels at 100 uM after 24 hrs by Western blot analysis relative to control; type: cell-based
T1 sequence (whole entry): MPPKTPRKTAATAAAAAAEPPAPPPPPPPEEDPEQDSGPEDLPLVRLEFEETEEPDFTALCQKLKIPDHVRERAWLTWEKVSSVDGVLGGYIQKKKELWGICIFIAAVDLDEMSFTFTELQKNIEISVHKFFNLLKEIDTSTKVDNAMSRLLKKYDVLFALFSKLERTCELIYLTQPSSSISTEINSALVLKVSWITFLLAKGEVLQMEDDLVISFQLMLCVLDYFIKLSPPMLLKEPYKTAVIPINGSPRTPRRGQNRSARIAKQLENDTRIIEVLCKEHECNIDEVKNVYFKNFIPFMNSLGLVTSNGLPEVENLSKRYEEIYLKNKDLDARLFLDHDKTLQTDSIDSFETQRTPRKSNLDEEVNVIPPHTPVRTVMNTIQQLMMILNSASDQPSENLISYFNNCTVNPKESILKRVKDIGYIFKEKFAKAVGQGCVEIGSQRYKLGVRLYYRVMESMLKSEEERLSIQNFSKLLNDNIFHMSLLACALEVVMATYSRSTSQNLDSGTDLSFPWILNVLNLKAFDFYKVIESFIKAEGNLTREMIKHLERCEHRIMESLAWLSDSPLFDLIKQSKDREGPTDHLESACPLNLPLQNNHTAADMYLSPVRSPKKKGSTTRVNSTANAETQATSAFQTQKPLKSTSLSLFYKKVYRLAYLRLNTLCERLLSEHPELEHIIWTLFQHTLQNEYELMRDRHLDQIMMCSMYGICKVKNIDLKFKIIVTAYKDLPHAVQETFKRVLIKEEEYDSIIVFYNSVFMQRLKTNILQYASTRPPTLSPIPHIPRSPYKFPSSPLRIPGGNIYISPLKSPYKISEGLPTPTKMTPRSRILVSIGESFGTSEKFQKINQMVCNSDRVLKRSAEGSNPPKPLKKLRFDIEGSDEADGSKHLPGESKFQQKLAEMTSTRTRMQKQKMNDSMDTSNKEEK
In short: (§3)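 KOPN-8 pre-B ALL cells were treated for 3 h and 24 h, with or without N-acetyl cysteine added to a parallel set of cells as an antioxidant/ROS quencher. Lysates were analysed by Western blot for phosphorylated Rb and total Rb. The same blots also probed PARP cleavage, Mcl-1, Ser-2-phosphorylated RNAPII CTD and cMyc.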

SUP-B15 = assay: Induction of apoptosis in human SUP-B15 cells assessed as necrotic cells at 5 uM after 24 hrs by Annexin V-FITC/propidium iodide staining-based flow cytometry (reference value: 9.2%); type: functional
KOPN-8 [13] = assay: Cell cycle arrest in human KOPN8 cells assessed as accumulation at G0/G1 phase at 5 uM after 24 hrs by propidium iodide staining-based flow cytometry (reference value: 24.77%); type: functional
In short: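 KOPN-8 cells treated 24 h alongside a DMSO vehicle and a staurosporine (2.0 µM) positive control. Apoptosis was scored by FITC Annexin V / propidium iodide flow cytometry with quadrant gating (early, late apoptotic). DNA content was measured by PI staining to give the percentage of cells in G0/G1, S and G2/M. Groups were compared by t-test; error bars are SD.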

[14] = target: T1, Retinoblastoma-associated protein (Homo sapiens); assay: Inhibition of Rb phosphorylation in human KOPN8 cells assessed as ratio of phosphorylated Rb to total Rb levels at 0.5 uM after 3 hrs by Western blot analysis relative to control; type: cell-based; in short: as §3

SMILES | Activity (KOPN-8 [1]) [%] | Activity (MDA-MB-231 [2]) [%] | Activity (MDA-MB-231 [3]) [%] | fold change (FC) (KOPN-8 [4]) | fold change (FC) (KOPN-8 [5]) | fold change (FC) (KOPN-8 [6]) | fold change (FC) (Homo sapiens [7]) | fold change (FC) (Homo sapiens [8]) | fold change (FC) (KOPN-8 [9]) | fold change (FC) (KOPN-8 [10]) | fold change (FC) (KOPN-8 [11]) | fold change (FC) [12] | Activity (SUP-B15) [%] | Activity (KOPN-8 [13]) [%] | fold change (FC) [14]
COc1ccc(-c2c(I)c(=O)c3c(OC)cc(OC)cc3n2S(=O)(=O)c2ccc(OC)cc2)cc1 | 0.3 | 15.97 | 17.81 | 0.6 | 0.7 | 0.1 | 0.7 | 0.1 | 1 | 1.3 | 0.1 | 1 | – | – | –
CN(C)C(=O)c1cc2cnc(Nc3ccc(N4CCNCC4)cn3)nc2n1C1CCCC1 [RIBOCICLIB] | – | – | – | – | – | – | – | – | – | – | – | – | 25.7 | 45.66 | 1
